Experimental data collected from several papers.
Compare with care: the assays were run in different laboratories.
Effect on: cell growth or viability

SMILES | cell line | method | tested at | time | quantity | result
COc1ccc2c(c1)C(=NNc1nc(-c3ccc(OC)c(OC)c3)nc3ccccc13)C(=O)N2 | ZR75 | – | 30 µM | – | inhibition | 23.1%
Cc1ccc(C(CS(=O)(=O)c2ccccc2)=NN=C2N=C(c3ccc(Br)cc3)CS2)cc1 | WM 266-4 | MTT | 0.4 µM | 48 h | viability | 63.8%
Cn1c(=O)c(NN=C2C(=O)Nc3ccc(Cl)cc32)nc2ccccc21 | ZR75 | – | 30 µM | – | inhibition | 29.8%
Cn1cc(-c2cc(N3CCCCS3(=O)=O)ccc2Oc2ccc(F)cc2F)c2c(F)c[nH]c2c1=O | MOLM-14 | CCK-8 | – | 72 h | GI50 | 0.0081 µM
COc1ccc2c(c1)/C(=N/NC(=O)c1cc3ccccc3[nH]1)C(=O)N2 | ZR75 | – | 30 µM | – | inhibition | 65.9%
CNC(=O)c1cc(Oc2ccc(NC(=O)Nc3ccc(Cl)c(C(F)(F)F)c3)cc2)ccn1 | WM 266-4 | MTT | 6.3 µM | 48 h | viability | 50.7%
COc1ccc2c(c1)C(=NNc1ncnc3cc(OC)c(OC)cc13)C(=O)N2 | ZR75 | – | 10 µM | – | inhibition | 32%
O=C1Nc2ccc(F)cc2/C1=N/NC(=O)c1cc2ccccc2[nH]1 | ZR75 | – | 30 µM | – | inhibition | 40%
O=C(Cc1ccc(C(F)(F)F)cc1)Nc1cccc(C(=O)Nc2ccc3[nH]ncc3c2)c1 | KM12 | ATP luminescence | – | 72 h | IC50 | 48.4 µM
O=C1Nc2ccccc2C1=NNc1nnc(Cc2ccccc2)c2ccccc12 | ZR75 | – | 30 µM | – | inhibition | 54.3%
C=CC(=O)N1CCC[C@@H](n2nc(-c3ccc(Oc4ccccc4)cc3)c3c(N)ncnc32)C1 | KMS-12-BM | – | – | 48 h | GI50 | > 10 µM
C=CC(=O)N1CCC[C@@H](n2nc(-c3ccc(Oc4ccccc4)cc3)c3c(N)ncnc32)C1 | JeKo-1 | ATP luminescence | – | 72 h | GI50 | 20.1 µM
COc1cc2ncnc(NN=C3C(=O)Nc4ccccc43)c2cc1OC | ZR75 | – | 30 µM | – | inhibition | 50.4%
Cc1cc(C)n(C(=S)[S][Au][PH](CCCCCC[PH]([Au][S]C(=S)n2nc(C)cc2C)(c2ccccc2)c2ccccc2)(c2ccccc2)c2ccccc2)n1 | KM12 | – | – | – | GI50 | 0.386 µM
NC(=S)NN=C(CS(=O)(=O)c1ccccc1)c1ccc(F)cc1 | WM 266-4 | MTT | 0.4 µM | 48 h | viability | 58%
CCN(CC)CCNC(=O)c1c(C)[nH]c(/C=C2\C(=O)Nc3ccc(F)cc32)c1C | ZR75 | – | 30 µM | – | inhibition | 90.7%
Cc1ccc(C(CS(=O)(=O)c2ccccc2)=NNc2nc(C)c(N=Nc3cccc(C)c3)s2)cc1 | WM 266-4 | MTT | 100 µM | 48 h | viability | 32.8%
COc1cccc(Oc2ccccc2NC(=O)CNC(=O)c2cccc3ccccc23)c1 | KM12 | SRB | – | 48 h | GI50 | 0.191 µM
O=C1Nc2ccccc2/C1=N/NC(=O)c1cc2ccccc2[nH]1 | ZR75 | – | 30 µM | – | inhibition | 57.7%
O=C(Nc1ccc(F)cc1)Nc1cccc(C(=O)Nc2ccc3[nH]ncc3c2)c1 | KM12 | ATP luminescence | – | 72 h | IC50 | 40.3 µM
Cc1ccc(C(CS(=O)(=O)c2ccccc2)=NNc2nc(-c3ccc(OCCCCOc4ccc(-c5csc(NN=C(CS(=O)(=O)c6ccccc6)c6ccc(C)cc6)n5)cc4)cc3)cs2)cc1 | WM 266-4 | MTT | 0.4 µM | 48 h | viability | 77%
O=C(N/N=C1\C(=O)N(c2ccccc2)c2ccccc21)c1cc2ccccc2[nH]1 | ZR75 | – | 30 µM | – | inhibition | 92.2%
Cc1ccc(C(CS(=O)(=O)c2ccccc2)=NNC2=NC(=O)C(=NNc3ccccc3)S2)cc1 | WM 266-4 | MTT | 6.3 µM | 48 h | viability | 48.2%
O=C(Nc1cnn2ccc(N3CCC[C@@H]3c3cc(F)ccc3F)nc12)N1CC[C@H](O)C1 | KM12 | ATP luminescence | – | 72 h | IC50 | > 50 µM
COc1ccc2c(c1)/C(=N/NC(=O)c1cc3ccccc3[nH]1)C(=O)N2C | ZR75 | – | 30 µM | – | inhibition | 82.5%
COc1ccc(-c2nc(NN=C3C(=O)Nc4ccc(Br)cc43)c3ccccc3n2)cc1OC | ZR75 | – | 10 µM | – | inhibition | 78.8%
O=C1Nc2ccc(Br)cc2/C1=N/NC(=O)c1cc2ccccc2[nH]1 | ZR75 | – | 30 µM | – | inhibition | 58.9%
COc1ccc2c(c1)C(=NNc1nc3ccccc3n(C)c1=O)C(=O)N2 | ZR75 | – | 30 µM | – | inhibition | 76%
CC(C)(C)c1nc(-c2cccc(NS(=O)(=O)c3c(F)cccc3F)c2F)c(-c2ccnc(N)n2)s1 | WM 266-4 | MTT | 100 µM | 48 h | viability | 38.1%
